Results on 56 molecules are retold here after PubChem BioAssay AID720543 (The Scripps Research Institute Molecular Screening Center, 2013).

Where “and” joins values, the source holds several entries; their conditions need not be identical. Equal values may be shown once. About 2,000 (0.54%) of roughly 370,000 compounds were called active.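 Rule for the calls: active = inhibition exceeding the mean over every tested compound plus 3 SD (cut at about 30% in these data); inactive = the rest.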 The sample as a whole holds a higher share of actives than the screen did. The source holds several records for some structures; these can differ, active in one and inactive in another.

Chain of (Lyso)-N-acylphosphatidylethanolamine lipase (Mus musculus) (Q8VD66 whole entry, looked up): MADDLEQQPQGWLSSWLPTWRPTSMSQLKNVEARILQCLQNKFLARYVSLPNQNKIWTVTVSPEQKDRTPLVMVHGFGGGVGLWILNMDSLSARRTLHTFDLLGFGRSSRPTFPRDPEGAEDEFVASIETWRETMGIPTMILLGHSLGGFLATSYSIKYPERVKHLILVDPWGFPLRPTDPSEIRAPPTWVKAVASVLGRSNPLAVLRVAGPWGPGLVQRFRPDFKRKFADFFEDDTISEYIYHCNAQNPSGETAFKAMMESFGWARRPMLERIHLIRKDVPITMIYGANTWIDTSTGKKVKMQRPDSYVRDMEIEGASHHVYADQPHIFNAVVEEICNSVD

The target of the test is (Lyso)-N-acylphosphatidylethanolamine lipase (Mus musculus) (UniProt Q8VD66). As to the kind of experiment: mouse ABHD4 hydrolase activity blockers – biochemical, fluorescence polarization, primary screen (AID 720543).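 Note: 0% = plate median of compound wells and 100% = S159A mutant with DMSO.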 Conditions: purified mABHD4, FP-Rh probe fluorescence polarization; at 8.92 µM; stronger effect = higher value. A digest of the protocol:
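Test system: mABHD4 protein | Buffer or medium: HEPES pH 7.0 buffer, 150 mM NaCl, 0.01% Pluronic F-127 | Probe or stimulus: FP-Rh fluorescent activity-based probe, added after compound pre-incubation | Timing: Pre-incubation 45 min, probe exposure 60 min, at 25 °C | Technique: Fluorescence polarization, excitation 525 nm, emission 598 nm, BODIPY TMR filters | Repeats: Single well per compound (singlicate)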
Background: Fluorescence polarisation rises when a labelled molecule tumbles more slowly, as on binding a larger partner.
The inhibition is the relative decrease from the control value, in per cent. As to `Nc1[nH]c(C(=O)c2ccccc2)c(-c2ccc(Br)cc2)c1C(=O)NC1CC1`, the inhibition was 1.95% (inactive).

`COc1ccccc1-c1n[nH]nc1C1=CC(=O)CC(C)(C)C1`: the inhibition is -5.54% (inactive).

As to `CCC1(C)Cc2c(sc3nnn(CC(=O)Nc4ccc(Cl)cc4)c(=O)c23)CO1` (stereo unspecified), the inhibition was -18.9% (inactive).

With `Cc1sc2nc(SCC(=O)c3ccc(O)c(O)c3)n(Cc3ccco3)c(=O)c2c1C`, the inhibition is 4.55% (inactive).

For `COCC(=O)Nc1c(C(=O)N2CCCC2)oc2ccccc12`, the inhibition was -0.25% (inactive).

Turning to `CCc1ccccc1NC(=S)Nc1cc(OC)c(NC(=O)C(C)C)cc1OC`, the inhibition was 33.4% (active).

As for `Cc1ccc(Cn2cc(CN3[C@@H](CC(C)C)COc4ccc(Cl)cc4S3(=O)=O)nn2)cc1`, the inhibition was 4.37% (inactive).

As to `O=C(OCC#CCSc1nnc(-c2ccco2)o1)c1ccc(F)cc1`, the inhibition was -9.72% (inactive).

On to `CC(=O)OCCN1CCCC12CCC(c1ccccc1)CC2` (stereo unspecified), for which the inhibition is 0.33% (inactive).

With `CCOc1ccccc1C(=O)N1CCC[C@@H]1C(=O)N1CCC[C@H]1C(=O)NCc1ccccc1`, the inhibition was 1.14% (inactive).

Take `CCOC(=O)C1(Cc2ccccc2)CCN(Cc2cn(C(C)=O)c3ccccc23)CC1`: the inhibition is -1.19% (inactive).

For `O=C(CSc1nc2ccccc2s1)N=Nc1c(O)[nH]c2ccccc12`, the inhibition was -11.2% (inactive).

As for `CCn1c(=O)n2n(c1=O)[C@@]1(C=C3CCCC[C@H]32)N=C(NC(=O)c2ccccc2)N(Cc2ccccc2)[C@H]1Cc1ccccc1`, the inhibition is 5.91% (inactive).

`CN(C)c1ccc(N/C=C/C(=O)C(F)(F)F)cc1`: the inhibition was 49.4% (active).

Regarding `O=C1CC[C@@]23CCCN2C(=O)CCC[C@H]3[C@H]1Cc1ccccc1`, the inhibition was -0.8% (inactive).

With `O=C1CCN(C(=O)Nc2ccccc2)N1`, the inhibition is 6.15% (inactive).

As to `CC(=O)c1ccc(S(=O)(=O)NCC2CCN(C(=O)C(=O)c3cccs3)CC2)cc1`, the inhibition is -4.2% (inactive).

As to `COc1ccc2nc(Nc3nc4ccc(NC(C)=O)cc4s3)sc2c1`, the inhibition was 37.7% (active).

On to `CCCCC(=O)N[C@@H]1CC[C@@]23CCCN2C(=O)CCC[C@H]3[C@H]1C`, for which the inhibition is 3.19% (inactive).

Regarding `COc1cc(/C=C/C(=O)n2cnc3ccccc32)cc(OC)c1OC`, the inhibition was -5.44% (inactive).

Take `O=C(Nc1cc(F)cc(F)c1)OC1CCC12CCC(c1ccccc1)CC2` (stereo unspecified): the inhibition was -31.2% (inactive).

Take `COC(=O)C(C)N(C#N)c1nc(C)nc(C)n1` (stereo unspecified): the inhibition is -1.89% (inactive).

With `Cc1cc(NS(=O)(=O)c2ccc(NC(=O)CSc3nnc(SCc4ccc(F)cc4)s3)cc2)nc(C)n1`, the inhibition was -21.5% (inactive).

As for `CC(=O)N1N=C(c2ccncc2)OC1(Cc1ccccc1)Cc1ccccc1`, the inhibition is -3.49% (inactive).

Regarding `O=C1CC(c2ccccc2)C(c2ccccc2)=NN1` (stereo unspecified), the inhibition is -2.08% (inactive).

As to `CC[C@@H]1Cc2cc(O)ccc2C2=C1c1ccc(O)cc1C[C@H]2CC`, the inhibition is 35.5% (active).

Regarding `COc1ccc(-c2noc(C(C)NS(=O)(=O)c3ccc(NC(C)=O)cc3)n2)cc1` (stereo unspecified), the inhibition was 0.4% (inactive).

As for `CN1C(=O)C2CC(O)C(SC3CC4C(=O)N(C)C(=O)C4CC3O)CC2C1=O` (stereo unspecified), the inhibition was 4.09% (inactive).

Regarding `CCOc1cc(C(=O)N2CCc3cc(OC)c(OC)cc3C2)ccc1OC(F)F`, the inhibition is -1.64% (inactive).

As for `O=Nc1c(O)cc(O)c2ccccc12`, the inhibition was 55.7% (active).

As for `COc1ccc(Cn2ccc3ccc(-c4ccc5ccn(Cc6ccccc6C)c5c4)cc32)cc1`, the inhibition was 7.66% (inactive).

Consider `O=C(CCCc1ccccc1)NCc1ccccc1`, for which the inhibition was -1.11% (inactive).

For the molecule `NC(=O)C1CCN(C(=O)c2cc(S(=O)(=O)N3CCN(c4ccccc4)CC3)ccc2Cl)CC1`, the inhibition was 6.55% (inactive).

Consider `Cc1cccc(N2CCN(Cc3nc(C4CC4)no3)CC2)n1`, for which the inhibition was 53.8% (active).

`NNc1nc2c(Cl)cccc2s1`: the inhibition was 70.2% (active).

In the case of `Cc1nccc(-c2ccc(-n3c(C)ccc3C)cc2)n1`, the inhibition is -7.18% (inactive).

With `Nc1[nH]c(C(=O)c2ccccc2)c(-c2ccc(Cl)cc2Cl)c1C(=O)c1ccccc1`, the inhibition was -1.34% (inactive).

`COC(=O)c1cc(N2CCNCC2)nc2ccccc12`: the inhibition was 1.72% (inactive).

For the molecule `Cc1ccccc1NC(=O)C1CCN(c2ncccn2)CC1`, the inhibition was -7.6% (inactive).

Take `O=C(NNc1c2ccccc2nc2ccccc12)c1cc2ccccc2cc1O`: the inhibition was 31.3% (active).

On to `Nn1c(SCC(=O)N2c3ccccc3Sc3ccccc32)nnc1-c1n[nH]c2c1CCC2`, for which the inhibition was -15.8% (inactive).

For the molecule `CN1C(=O)c2cc(NS(C)(=O)=O)ccc2OC[C@@H]2O[C@@H](CC(=O)NCc3ccc(-c4ccccc4)cc3)CC[C@H]21`, the inhibition was 3.8% (inactive).

For the molecule `CNC(=S)NNC(=O)c1oc2nc(-c3ccccc3)cc(-c3ccco3)c2c1N`, the inhibition was 37.3% (active).

Consider `O=C(Nc1cc(Cl)cc(Cl)c1)OCCN1CCCC12CCC(c1ccccc1)CC2` (stereo unspecified), for which the inhibition is 2.15% (inactive).

Consider `Oc1ccc(N=Cc2sc3ccccc3c2Cl)cc1`, for which the inhibition was 88.4% (active).

As to `c1coc(CCNc2ncnc3ccc(-c4ccc5c(c4)OCO5)cc23)c1`, the inhibition was -22.8% (inactive).

Consider `CCCCc1c(-c2ccc(Br)cc2)ncn1CCc1ccccc1OC`, for which the inhibition is -0.8% (inactive).

For `O=C1COc2ccc(C(=O)COC(=O)c3ccccc3Cl)cc2N1`, the inhibition is -1.93% (inactive).

With `O=C(CSc1nnc(-c2cccc(Cl)c2)n1Cc1ccco1)Nc1ccc(OCc2ccccc2)cc1`, the inhibition is 4.02% (inactive).

Regarding `CC(=O)Nc1ccc(S(=O)(=O)NC(C)C(=O)OCC(=O)NC2CCCC2)cc1` (stereo unspecified), the inhibition was -2.25% (inactive).

As for `CSc1ccc(C=Nn2c(-c3ccc(F)cc3)n[nH]c2=S)cc1`, the inhibition was 0.61% (inactive).

Consider `CCOc1ccc2nc(NCCNC(=O)C(C)(C)C)c(C)cc2c1`, for which the inhibition is -2.62% (inactive).

Regarding `CCN1C(=O)/C(=C2/Sc3ccccc3N2CCCS(=O)(=O)O)SC1=S`, the inhibition was 9.75% (inactive) and 31.2% (active).

On to `Nc1nc2c(ncn2[C@@H]2O[C@H](C(=O)N[C@@H](Cc3ccccc3)C(=O)NCc3ccccc3)[C@@H](O)[C@H]2O)c(=O)[nH]1`, for which the inhibition is 1.72% (inactive).

Turning to `O=C(COc1ccc(Cl)cc1)NCCSc1ccccc1`, the inhibition is -6.3% (inactive).

Turning to `CCC(C)Cn1c(O)cc2nn(-c3nc4ccccc4s3)c(=O)c-2c1C` (stereo unspecified), the inhibition is 44.6% (active).
